From ChEMBL document CHEMBL1122055, “DL-threo-beta-Fluoroaspartate and DL-threo-beta-fluoroasparagine: selective cytotoxic agents for mammalian cells in culture” (J Med Chem, 1982)
“And” between values parts separate entries of the source, which are not always exact repeats. Equal entries are not always repeated.

Assays:
GH3 [1] = test: Tested for its cytotoxic effect on the growth of the cell strain GH3 (2 x 10e 4 (F 10+)) at 10 ug/mL dose; type: functional, Rattus norvegicus
Method in brief: (§1)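 Cells plated in 35-mm dishes at the stated density and medium (F 10+: Ham's F10 + 15% horse serum + 2.5% fetal calf serum; MEM+: Eagle's MEM + 5% horse + 5% fetal calf serum), grown 3 days. All strains then switched to F 10+ before treatment and incubated 4 days. Growth read as total cell protein per dish (Lowry, bovine albumin standard). Single determinations; experiment repeated twice.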

H4 [2] = test: Tested for its reversal effect on growth of H4 cells at 5 ug/mL concentrations of L-aspargine and DL-threo-beta-fluoroaspartate; type: functional
MH1C1 [3] = test: Tested for its cytotoxic effect on the growth of the cell strain MH1C1 (1 x 10e 4 (F 10+)) at 75 ug/mL dose; type: functional; method in brief: as §1
R5 [4] = test: Tested for its cytotoxic effect on the growth of the cell strain R5 (1 x 10e 3 (F 10+)) at 20 ug/mL dose; type: functional; method in brief: as §1
7800C1 cell line [5] = test: Tested for its cytotoxic effect on the growth of the cell strain 7800C1 (1 x 10e 4 (MEM)) at 10 ug/mL dose; type: functional, Rattus norvegicus; method in brief: as §1
GH3 [6] = test: Tested for its cytotoxic effect on the growth of the cell strain GH3 (2 x 10e 4 (F 10+)) at 20 ug/mL dose; type: functional, Rattus norvegicus; method in brief: as §1
H4 [7] = test: Tested for its cytotoxic effect on the growth of the cell strain H4 (8 x 10e 3 (MEM)) at 2 ug/mL dose; type: functional; method in brief: as §1
MH1C1 [8] = test: Tested for its cytotoxic effect on the growth of the cell strain MH1C1 (1 x 10e 4 (F 10+)) at 5 ug/mL dose; type: functional; method in brief: as §1
GH4-C1 [9] = test: Tested for its cytotoxic effect on the growth of the cell strain GH4C1 (8 x 10e 4 (F 10+)) at 75 ug/mL dose; type: functional, Rattus norvegicus; method in brief: as §1
H4 [10] = test: Tested for its cytotoxic effect on the growth of the cell strain H4 (8 x 10e 3 (MEM)) at 20 ug/mL dose; type: functional; method in brief: as §1
R5 [11] = test: Tested for its cytotoxic effect on the growth of the cell strain R5 (1 x 10e 3 (F 10+)) at 5 ug/mL dose; type: functional; method in brief: as §1
H4 [12] = test: Tested for its cytotoxic effect on the growth of the cell strain H4 (8 x 10e 3 (MEM)) at 5 ug/mL dose; type: functional; method in brief: as §1
7800C1 cell line [13] = test: Tested for its cytotoxic effect on the growth of the cell strain 7800C1 (1 x 10e 4 (MEM)) at 5 ug/mL dose; type: functional, Rattus norvegicus; method in brief: as §1
GH4-C1 [14] = test: Tested for its cytotoxic effect on the growth of the cell strain GH4C1 (8 x 10e 4 (F 10+)) at 2 ug/mL dose; type: functional, Rattus norvegicus; method in brief: as §1
GH4-C1 [15] = test: Tested for its cytotoxic effect on the growth of the cell strain GH4C1 (8 x 10e 4 (F 10+)) at 5 ug/mL dose; type: functional, Rattus norvegicus; method in brief: as §1
MH1C1 [16] = test: Tested for its cytotoxic effect on the growth of the cell strain MH1C1 (1 x 10e 4 (F 10+)) at 20 ug/mL dose; type: functional; method in brief: as §1
7800C1 cell line [17] = test: Tested for its cytotoxic effect on the growth of the cell strain 7800C1 (1 x 10e 4 (MEM)) at 75 ug/mL dose; type: functional, Rattus norvegicus; method in brief: as §1
MH1C1 [18] = test: Tested for its cytotoxic effect on the growth of the cell strain MH1C1 (1 x 10e 4 (F 10+)) at 10 ug/mL dose; type: functional; method in brief: as §1
7800C1 cell line [19] = test: Tested for its cytotoxic effect on the growth of the cell strain 7800C1 (1 x 10e 4 (MEM)) at 2 ug/mL dose; type: functional, Rattus norvegicus; method in brief: as §1
GH4-C1 [20] = test: Tested for its cytotoxic effect on the growth of the cell strain GH4C1 (8 x 10e 4 (F 10+)) at 10 ug/mL dose; type: functional, Rattus norvegicus; method in brief: as §1
MH1C1 [21] = test: Tested for its cytotoxic effect on the growth of the cell strain MH1C1 (1 x 10e 4 (F 10+)) at 2 ug/mL dose; type: functional; method in brief: as §1
R5 [22] = test: Tested for its cytotoxic effect on the growth of the cell strain R5 (1 x 10e 3 (F 10+)) at 2 ug/mL dose; type: functional; method in brief: as §1
GH4-C1 [23] = test: Tested for its cytotoxic effect on the growth of the cell strain GH4C1 (8 x 10e 4 (F 10+)) at 20 ug/mL dose; type: functional, Rattus norvegicus; method in brief: as §1
GH3 [24] = test: Tested for its cytotoxic effect on the growth of the cell strain GH3 (2 x 10e 4 (F 10+)) at 5 ug/mL dose; type: functional, Rattus norvegicus; method in brief: as §1
H4 [25] = test: Tested for its cytotoxic effect on the growth of the cell strain H4 (8 x 10e 3 (MEM)) at 10 ug/mL dose; type: functional; method in brief: as §1
R5 [26] = test: Tested for its cytotoxic effect on the growth of the cell strain R5 (1 x 10e 3 (F 10+)) at 75 ug/mL dose; type: functional; method in brief: as §1
R5 [27] = test: Tested for its cytotoxic effect on the growth of the cell strain R5 (1 x 10e 3 (F 10+)) at 10 ug/mL dose; type: functional; method in brief: as §1
H4 [28] = test: Tested for its cytotoxic effect on the growth of the cell strain H4 (8 x 10e 3 (MEM)) at 75 ug/mL dose; type: functional; method in brief: as §1
7800C1 cell line [29] = test: Tested for its cytotoxic effect on the growth of the cell strain 7800C1 (1 x 10e 4 (MEM)) at 20 ug/mL dose; type: functional, Rattus norvegicus; method in brief: as §1
GH3 [30] = test: Tested for its cytotoxic effect on the growth of the cell strain GH3 (2 x 10e 4 (F 10+)) at 75 ug/mL dose; type: functional, Rattus norvegicus; method in brief: as §1
GH3 [31] = test: Tested for its cytotoxic effect on the growth of the cell strain GH3 (2 x 10e 4 (F 10+)) at 2 ug/mL dose; type: functional, Rattus norvegicus; method in brief: as §1
H4 [32] = test: Tested for its reversal effect on growth of H4 cells at 330 + 5 ug/mL concentrations of L-aspargine and DL-threo-beta-fluoroaspartate; type: functional
Method in brief: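 H4 hepatoma cells seeded at 8×10^3 per 35-mm dish in F 10+ medium. On day 4, the medium was renewed and treatments started, including L-aspartate or L-asparagine. Incubation 72 h, then Lowry total cell protein per dish. Results reported as % of untreated control, mean of duplicate dishes.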

H4 [33] = test: Tested for its reversal effect on growth of H4 cells at 133 + 5 ug/mL concentrations of L-aspargine and DL-threo-beta-fluoroaspartate; type: functional
Method in brief: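 Rat hepatoma H4 cells seeded at 1.4×10^4 per 35-mm dish in MEM+. On day 4, fresh MEM+ was added, with treatments including L-aspartate or L-asparagine. Exposure 66 h, then total cell protein per dish measured by Lowry. Results expressed as % of untreated control protein, mean of duplicate dishes.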

H4 (Rattus norvegicus) [34] = test: Tested for its reversal effect on growth of H4 cells at 330 ug/mL concentrations of L-aspargine and DL-threo-beta-fluoroaspartate
H4 (Rattus norvegicus) [35] = test: Tested for its reversal effect on growth of H4 cells at 133 ug/mL concentrations of L-aspargine and DL-threo-beta-fluoroaspartate
[36] = tested on: 7800C1 (Rattus norvegicus); test: Compound was tested for its uptake by the 7800C1 cells
MH1C1 [37] = test: Compound was tested for its uptake by the MH1C1 cells; type: functional
Method in brief: (§2)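 Cells plated in 100-mm dishes in F 10⁺; on day 4 medium replaced with fresh F 10⁺, and 3 h later ¹⁴C-labeled amino acid added to duplicate dishes. 6 h incubation, then monolayer washed in cold 0.9% NaCl, cells scraped off, and radioactivity counted by liquid scintillation. Uptake expressed as nmol/10⁶ cells from cell counts on untreated dishes; mean of duplicates.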

Jensen sarcoma = test: Compound was tested for its uptake by the Jensen sarcoma cells; type: functional, Rattus norvegicus; method in brief: as §2
[38] = Distribution of radioactivity derived form [C14]-labeled compound taken up by 7800C1 cells; total uptake; type: ADME
Method in brief: (§3)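 7800C₁ cells in 100-mm dishes in MEM⁺; on day 4 medium renewed, and 6 h later ¹⁴C-labeled amino acid added to duplicate dishes for 12 h. Washed cells fractionated with 10% trichloroacetic acid (3 h, 0 °C) into acid-soluble material, then hot 5% acid (82 °C, 30 min) to release nucleic acid, leaving a protein pellet on glass-fiber filter. Scintillation counting; nmol/10⁶ cells, mean of duplicates.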

H4 (Rattus norvegicus) [39] = test: Compound was tested for its uptake by the H4 cells
[40] = Percent recovery form [C14]-labeled compound taken up by 7800C1 cells; type: ADME; conditions: rat; method in brief: as §3
GH4-C1 [41] = test: Compound was tested for its uptake by the GH4C1 cells; type: functional, Rattus norvegicus; method in brief: as §2

NC(C(=O)O)C(F)C(=O)O (racemic)
Cell protein (GH3 [1]): 104 ug dish-1 | Cell protein in untreated control (H4 [2]): 0% and 5% | Cell protein (MH1C1 [3]): 149 ug dish-1 | Cell protein (R5 [4]): 50 ug dish-1 | Cell protein (7800C1 cell line [5]): 249 ug dish-1 | Cell protein (GH3 [6]): 22 ug dish-1 | Cell protein (H4 [7]): 114 ug dish-1 | Cell protein (MH1C1 [8]): 167 ug dish-1 | Cell protein (GH4-C1 [9]): 126 ug dish-1 | Cell protein (H4 [10]): 4 ug dish-1 | Cell protein (R5 [11]): 98 ug dish-1 | Cell protein (H4 [12]): 9 ug dish-1 | Cell protein (7800C1 cell line [13]): 9 ug dish-1 | Cell protein (GH4-C1 [14]): 96 ug dish-1 | Cell protein (GH4-C1 [15]): 98 ug dish-1 | Cell protein (MH1C1 [16]): 140 ug dish-1 | Cell protein (7800C1 cell line [17]): 229 ug dish-1 | Cell protein (MH1C1 [18]): 159 ug dish-1 | Cell protein (7800C1 cell line [19]): 10 ug dish-1 | Cell protein (GH4-C1 [20]): 126 ug dish-1 | Cell protein (MH1C1 [21]): 154 ug dish-1 | Cell protein (R5 [22]): 128 ug dish-1 | Cell protein (GH4-C1 [23]): 36 ug dish-1 | Cell protein (GH3 [24]): 23 ug dish-1 | Cell protein (H4 [25]): 150 ug dish-1 | Cell protein (R5 [26]): 90 ug dish-1 | Cell protein (R5 [27]): 122 ug dish-1 | Cell protein (H4 [28]): 156 ug dish-1 | Cell protein (7800C1 cell line [29]): 6 ug dish-1 | Cell protein (GH3 [30]): 61 ug dish-1 | Cell protein (GH3 [31]): 69 ug dish-1

NC(=O)C[C@H](N)C(=O)O.NC(C(=O)O)C(F)C(=O)O (racemic)
Cell protein in untreated control (H4 [32]): 17% | Cell protein in untreated control (H4 [33]): 0%

NC(=O)C[C@H](N)C(=O)O [ASPARAGINE]
Cell protein in untreated control (H4 (Rattus norvegicus) [34]): 100% | Cell protein in untreated control (H4 (Rattus norvegicus) [35]): 103%

N[C@@H](CC(=O)O)C(=O)O [ASPARTIC ACID]
Activity [36]: 13.2 nM (10e6*cells)-1 | Activity (MH1C1 [37]): 0.5 nM (10e6*cells)-1 | Activity (Jensen sarcoma): 0.4 nM (10e6*cells)-1 | Cell protein in untreated control (H4 (Rattus norvegicus) [34]): 77% | Activity [38]: 21 nM (10e6*cells)-1 | Activity (H4 (Rattus norvegicus) [39]): 23.4 nM (10e6*cells)-1 | Recovery [40]: 83% | Cell protein in untreated control (H4 (Rattus norvegicus) [35]): 115% | Activity (GH4-C1 [41]): 1.1 nM (10e6*cells)-1
